Experimental data reported in ChEMBL document CHEMBL1921722, “In vitro and in vivo evaluation of select kahalalide F analogs with antitumor and antifungal activities” (Bioorg Med Chem, 2011).
Activity calls are given as the source filed them.

Key:
[1] = tested on: ACHN; assay: Cytotoxicity against human ACHN cells assessed as cell growth at 80 uM by sulforhodamine B assay relative to control; format: functional; conditions: read-out: Activity
How it was run: (§1)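 Run at NCI in the DTP 60-cell-line human tumor panel by standard procedure. Compounds were first screened at a single concentration, then tested at five tenfold-spaced concentrations. GI50 is the concentration reducing treated-cell growth to half that of untreated controls; TGI is the concentration completely halting growth.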

[2] = tested on: MDA-MB-435; assay: Cytotoxicity against human MDA-MB-435 cells by sulforhodamine B assay; format: functional
How it was run: (§2)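 NCI Developmental Therapeutics Program 60-cell-line human tumor panel screen, run at NCI. A single-concentration pre-screen was followed by a five-concentration dose-response in 10-fold steps. GI50 is the concentration that reduces growth of treated cells to half that of untreated control cells. TGI is the concentration that completely halts growth.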

[3] = tested on: NCI-H226; assay: Cytotoxicity against human NCI-H226 cells by sulforhodamine B assay; format: functional; how it was run: as §2
[4] = tested on: 786-0; assay: Cytotoxicity against human 786-0 cells by sulforhodamine B assay; format: functional; how it was run: as §1
[5] = tested on: PC-3; assay: Cytotoxicity against human PC3 cells assessed as cell growth at 80 uM by sulforhodamine B assay relative to control; format: functional; conditions: read-out: Activity
[6] = tested on: HCT-15; assay: Cytotoxicity against human HCT15 cells assessed as cell growth at 800 nM by sulforhodamine B assay relative to control; format: functional; conditions: read-out: Activity
[7] = tested on: HOP-92; assay: Cytotoxicity against human HOP92 cells assessed as cell growth at 8 uM by sulforhodamine B assay relative to control; format: functional; conditions: read-out: Activity
[8] = tested on: HT-29; assay: Cytotoxicity against human HT-29 cells assessed as cell growth at 80 uM by sulforhodamine B assay relative to control; format: functional; conditions: read-out: Activity
[9] = tested on: RPMI-8226; assay: Cytotoxicity against human RPMI8226 cells by sulforhodamine B assay; format: functional; how it was run: as §2
[10] = tested on: NCI-H322M; assay: Cytotoxicity against human NCI-H322M cells assessed as cell growth at 80 uM by sulforhodamine B assay relative to control; format: functional; conditions: read-out: Activity
[11] = tested on: KM12; assay: Cytotoxicity against human KM12 cells assessed as cell growth at 800 nM by sulforhodamine B assay relative to control; format: functional; conditions: read-out: Activity
[12] = tested on: U-251; assay: Cytotoxicity against human U251 cells assessed as cell growth at 8 uM by sulforhodamine B assay relative to control; format: functional; conditions: read-out: Activity
[13] = tested on: MDA-MB-435; assay: Cytotoxicity against human MDA-MB-435 cells assessed as cell growth at 8 nM by sulforhodamine B assay relative to control; format: functional; conditions: read-out: Activity
[14] = tested on: A498; assay: Cytotoxicity against human A498 cells assessed as cell growth at 8 uM by sulforhodamine B assay relative to control; format: functional; conditions: read-out: Activity; how it was run: as §1
[15] = tested on: MDA-MB-231; assay: Cytotoxicity against human MDA-MB-231 cells assessed as cell growth at 8 uM by sulforhodamine B assay relative to control; format: functional; conditions: read-out: Activity
[16] = tested on: SW-620; assay: Cytotoxicity against human SW620 cells by sulforhodamine B assay; format: functional; how it was run: as §2
[17] = tested on: RXF 393; assay: Cytotoxicity against human RXF393 cells assessed as cell growth at 80 nM by sulforhodamine B assay relative to control; format: functional; conditions: read-out: Activity
[18] = tested on: Hs-578T; assay: Cytotoxicity against human Hs578T cells assessed as cell growth at 8 uM by sulforhodamine B assay relative to control; format: functional; conditions: read-out: Activity
[19] = tested on: NCI/ADR-RES; assay: Cytotoxicity against human NCI/ADR-RES cells assessed as cell growth at 80 nM by sulforhodamine B assay relative to control; format: functional; conditions: read-out: Activity
[20] = tested on: HCC 2998; assay: Cytotoxicity against human HCC2998 cells assessed as cell growth at 8 uM by sulforhodamine B assay relative to control; format: functional; conditions: read-out: Activity
[21] = tested on: Malme-3M; assay: Cytotoxicity against human MALME-3M cells assessed as cell growth at 8 nM by sulforhodamine B assay relative to control; format: functional; conditions: read-out: Activity
[22] = tested on: T47D; assay: Cytotoxicity against human T47D cells by sulforhodamine B assay; format: functional; how it was run: as §2
[23] = tested on: SN12C; assay: Cytotoxicity against human SN12C cells by sulforhodamine B assay; format: functional; how it was run: as §2
[24] = tested on: U-251; assay: Cytotoxicity against human U251 cells assessed as cell growth at 80 nM by sulforhodamine B assay relative to control; format: functional; conditions: read-out: Activity
[25] = tested on: NCI-H23; assay: Cytotoxicity against human NCI-H23 cells assessed as cell growth at 8 uM by sulforhodamine B assay relative to control; format: functional; conditions: read-out: Activity
[26] = tested on: IGROV-1; assay: Cytotoxicity against human IGROV1 cells assessed as cell growth at 8 nM by sulforhodamine B assay relative to control; format: functional; conditions: read-out: Activity
[27] = tested on: M14; assay: Cytotoxicity against human M14 cells assessed as cell growth at 8 uM by sulforhodamine B assay relative to control; format: functional; conditions: read-out: Activity
[28] = tested on: SR; assay: Cytotoxicity against human SR cells assessed as cell growth at 8 nM by sulforhodamine B assay relative to control; format: functional; conditions: read-out: Activity
[29] = tested on: COLO 205; assay: Antitumor activity against human COLO205 cells xenografted in mouse assessed as tumor cell killing at 4.7 mg/kg, ip qd for 4 days by MTT assay; format: functional, organism-based; set-up: dose 4.7 mg/kg
How it was run: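 Hollow-fiber assay in mice. Tumor lines were grown in RPMI-1640 with 10% FBS and 2 mM glutamine. Cells at 2 × 10^6 cells/ml were loaded into 1 mm PVDF fibers (500,000 Da cutoff), heat-sealed at 2 cm and held 24–48 h at 37 °C, 5% CO2 before implantation. Compound was given IP. Fibers were collected the day after the fourth treatment for MTT (OD 540 nm, group means). A ≥50% cut in percent net growth versus vehicle counted as positive.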

[30] = tested on: RPMI-8226; assay: Cytotoxicity against human RPMI8226 cells assessed as cell growth at 8 uM by sulforhodamine B assay relative to control; format: functional; conditions: read-out: Activity
[31] = tested on: NCI-H522; assay: Cytotoxicity against human NCI-H522 cells by sulforhodamine B assay; format: functional; how it was run: as §2
[32] = tested on: UO-31; assay: Cytotoxicity against human UO31 cells assessed as cell growth at 800 nM by sulforhodamine B assay relative to control; format: functional; conditions: read-out: Activity
[33] = tested on: LOX IMVI; assay: Cytotoxicity against human LOXIMVI cells by sulforhodamine B assay; format: functional; how it was run: as §2
[34] = tested on: NCI-H23; assay: Cytotoxicity against human NCI-H23 cells by sulforhodamine B assay; format: functional; how it was run: as §2
[35] = tested on: SN12C; assay: Cytotoxicity against human SN12C cells assessed as cell growth at 8 nM by sulforhodamine B assay relative to control; format: functional; conditions: read-out: Activity
[36] = tested on: BT-549; assay: Cytotoxicity against human BT549 cells assessed as cell growth at 8 uM by sulforhodamine B assay relative to control; format: functional; conditions: read-out: Activity; how it was run: as §1
[37] = tested on: KM12; assay: Cytotoxicity against human KM12 cells assessed as cell growth at 80 nM by sulforhodamine B assay relative to control; format: functional; conditions: read-out: Activity
[38] = tested on: Pseudomonas aeruginosa; assay: Antimicrobial activity against Pseudomonas aeruginosa ATCC 27853 by CLSI method; format: functional, organism-based

C/C=C1\NC(=O)[C@H](Cc2ccccc2)NC(=O)[C@@H](C(C)C)NC(=O)[C@@H]([C@@H](C)CC)NC(=O)[C@H](NC(=O)[C@H](NC(=O)[C@H](CCCNCc2ccc(F)c(C)c2)NC(=O)[C@H]2CCCN2C(=O)[C@H](NC(=O)[C@@H](NC(=O)[C@@H](NC(=O)[C@H](NC(=O)CCCC(C)C)C(C)C)[C@@H](C)O)C(C)C)C(C)C)[C@@H](C)CC)[C@@H](C)OC(=O)[C@H](C(C)C)NC1=O
growth at 80 µM [1]: -100% | GI50 [2]: 1.15 µM | TGI ([2]; read-out: pTGI (converted)): 2.19 µM | GI50 [3]: 1.48 µM | TGI ([3]; read-out: pTGI (converted)): 3.02 µM | GI50 [4]: 1.29 µM | LC50 [4]: 4.17 µM | TGI ([4]; read-out: pTGI (converted)): 2.34 µM | growth at 80 µM [5]: -76% | growth at 0.8 µM [6]: -35% | growth at 8 µM [7]: -62% | growth at 80 µM [8]: 21% | GI50 ([9]; read-out: GI50): 0.885 µM | TGI ([9]; read-out: TGI): 2.26 µM | GI50 ([9]; read-out: pGI50 (converted)): 0.891 µM | TGI ([9]; read-out: pTGI (converted)): 2.24 µM | growth at 80 µM [10]: -94% | growth at 0.8 µM [11]: -55% | growth at 8 µM [12]: -96% | growth at 0.008 µM [13]: 109% | growth at 8 µM [14]: -92% | growth at 8 µM [15]: -55% | GI50 [16]: 0.513 µM | LC50 [16]: 3.31 µM | TGI ([16]; read-out: pTGI (converted)): 1.45 µM | growth at 0.08 µM [17]: 106% | growth at 8 µM [18]: -48% | growth at 0.08 µM [19]: 88% | growth at 8 µM [20]: -87% | growth at 0.008 µM [21]: 108% | GI50 ([22]; read-out: GI50): 0.144 µM | TGI ([22]; read-out: TGI): 0.327 µM | GI50 ([22]; read-out: pGI50 (converted)): 0.145 µM | TGI ([22]; read-out: pTGI (converted)): 0.331 µM | GI50 [23]: 1.26 µM | LC50 [23]: 4.9 µM | TGI ([23]; read-out: pTGI (converted)): 2.45 µM | growth at 0.08 µM [24]: 100% | growth at 8 µM [25]: -77% | growth at 0.008 µM [26]: 104% | growth at 8 µM [27]: -99% | growth at 0.008 µM [28]: 90% | Activity [29]: inactive | growth at 8 µM [30]: -64% | GI50 [31]: 2.57 µM | LC50 [31]: > 75.9 µM | TGI ([31]; read-out: pTGI (converted)): 35.5 µM | growth at 0.8 µM [32]: 92% | GI50 [33]: 1.48 µM | LC50 [33]: 4.9 µM | TGI ([33]; read-out: pTGI (converted)): 2.69 µM | GI50 [34]: 1.41 µM | LC50 [34]: 5.25 µM | TGI ([34]; read-out: pTGI (converted)): 2.75 µM | growth at 0.008 µM [35]: 89% | growth at 8 µM [36]: -88% | growth at 0.08 µM [37]: 98% | Activity [38]: inactive
